In publication PMC9890135 (Molecular Cancer Therapeutics, 2022):

Key:
[1] = target: T1, MET (Homo sapiens, UniProt P08581, DEL964-1010); test: Inhibition of receptor phosphorylation, ELISA, Hs 746T cells; format: cell-based
[2] = test system: MC38 tumors; test: MC38 syngeneic tumor model, XL092 and ICI combination studies; format: in vivo, mice; conditions: XL092 3 mg/kg orally once a day, anti-PD-1 5 mg/kg twice a week for 2 weeks i.p., 35 days
[3] = test system: SNU-5 cells; test: Cellular proliferation, BrdU incorporation ELISA; format: cell-based; conditions: Homo sapiens, SNU-5, 48 h, read-out: Proliferation IC50
How it was run: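 SNU-5 seeded at 7,500 cells/well in triplicate in IMDM + 10% FBS + 1% penicillin-streptomycin, overnight at 37°C, 5% CO2. Serial dilutions added for 48 h. BrdU labelling 2 h at 37°C. Plates spun 300 × g, 10 min before medium removal. FixDenat 30 min at RT, anti-BrdU-POD 90 min at RT, washes, chemiluminescent read.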

[4] = target: VEGFR2 (Homo sapiens, UniProt P35968); test: Inhibition of receptor phosphorylation, ELISA, HUVEC/VEGF165; format: cell-based; conditions: Cellular IC50 ± SD, VEGFR2 autophosphorylation, serum-free
[5] = target: T1, MET; test: MET phosphorylation in Hs 746T tumors in vivo; parameters: species or system mice; conditions: Hs 746T model; single dose of 100 mg/kg
[6] = target: T2, AXL (Homo sapiens, UniProt P30530); test: AXL phosphorylation in Hs 746T tumors in vivo; parameters: species or system mice
T2 sequence (P30530 26-894): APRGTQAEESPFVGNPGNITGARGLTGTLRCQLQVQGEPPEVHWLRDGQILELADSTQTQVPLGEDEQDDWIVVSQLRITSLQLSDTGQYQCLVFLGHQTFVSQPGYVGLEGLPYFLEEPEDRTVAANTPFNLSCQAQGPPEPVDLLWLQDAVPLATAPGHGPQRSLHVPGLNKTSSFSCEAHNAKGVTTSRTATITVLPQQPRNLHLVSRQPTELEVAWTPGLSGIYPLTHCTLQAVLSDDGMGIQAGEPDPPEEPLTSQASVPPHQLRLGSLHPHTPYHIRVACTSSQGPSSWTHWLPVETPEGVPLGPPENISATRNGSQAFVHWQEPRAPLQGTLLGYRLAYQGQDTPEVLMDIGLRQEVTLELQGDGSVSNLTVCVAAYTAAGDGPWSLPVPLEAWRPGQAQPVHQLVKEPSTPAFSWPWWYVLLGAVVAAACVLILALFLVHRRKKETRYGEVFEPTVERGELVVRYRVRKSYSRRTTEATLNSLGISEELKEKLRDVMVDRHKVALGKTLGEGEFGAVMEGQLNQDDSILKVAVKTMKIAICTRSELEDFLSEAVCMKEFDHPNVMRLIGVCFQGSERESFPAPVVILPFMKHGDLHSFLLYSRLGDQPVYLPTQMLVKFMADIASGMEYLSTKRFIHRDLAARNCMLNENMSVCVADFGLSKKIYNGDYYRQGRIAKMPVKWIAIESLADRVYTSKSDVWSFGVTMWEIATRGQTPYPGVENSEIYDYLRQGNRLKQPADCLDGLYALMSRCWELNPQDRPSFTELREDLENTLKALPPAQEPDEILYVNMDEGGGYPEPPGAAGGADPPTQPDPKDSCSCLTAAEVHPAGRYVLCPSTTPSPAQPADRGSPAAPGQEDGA
How it was run: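 Hs 746T xenograft mice received single oral doses (30 or 100 mg/kg) or vehicle, n = 6/group. […] Tumour pAXL/AXL ratio reported as mean ± SEM, Mann–Whitney U test. Duration study: 100 mg/kg group sampled every 12 h up to 48 h.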

[7] = target: MET (Homo sapiens, UniProt P08581); test: Inhibition of receptor phosphorylation, ELISA, PC-3 cells/HGF; format: cell-based
[8] = target: T3, MER (Homo sapiens, UniProt Q12866); test: Inhibition of receptor phosphorylation, ELISA, MERTK-transfected 293A cells; format: cell-based
T3 sequence (Q12866 21-999): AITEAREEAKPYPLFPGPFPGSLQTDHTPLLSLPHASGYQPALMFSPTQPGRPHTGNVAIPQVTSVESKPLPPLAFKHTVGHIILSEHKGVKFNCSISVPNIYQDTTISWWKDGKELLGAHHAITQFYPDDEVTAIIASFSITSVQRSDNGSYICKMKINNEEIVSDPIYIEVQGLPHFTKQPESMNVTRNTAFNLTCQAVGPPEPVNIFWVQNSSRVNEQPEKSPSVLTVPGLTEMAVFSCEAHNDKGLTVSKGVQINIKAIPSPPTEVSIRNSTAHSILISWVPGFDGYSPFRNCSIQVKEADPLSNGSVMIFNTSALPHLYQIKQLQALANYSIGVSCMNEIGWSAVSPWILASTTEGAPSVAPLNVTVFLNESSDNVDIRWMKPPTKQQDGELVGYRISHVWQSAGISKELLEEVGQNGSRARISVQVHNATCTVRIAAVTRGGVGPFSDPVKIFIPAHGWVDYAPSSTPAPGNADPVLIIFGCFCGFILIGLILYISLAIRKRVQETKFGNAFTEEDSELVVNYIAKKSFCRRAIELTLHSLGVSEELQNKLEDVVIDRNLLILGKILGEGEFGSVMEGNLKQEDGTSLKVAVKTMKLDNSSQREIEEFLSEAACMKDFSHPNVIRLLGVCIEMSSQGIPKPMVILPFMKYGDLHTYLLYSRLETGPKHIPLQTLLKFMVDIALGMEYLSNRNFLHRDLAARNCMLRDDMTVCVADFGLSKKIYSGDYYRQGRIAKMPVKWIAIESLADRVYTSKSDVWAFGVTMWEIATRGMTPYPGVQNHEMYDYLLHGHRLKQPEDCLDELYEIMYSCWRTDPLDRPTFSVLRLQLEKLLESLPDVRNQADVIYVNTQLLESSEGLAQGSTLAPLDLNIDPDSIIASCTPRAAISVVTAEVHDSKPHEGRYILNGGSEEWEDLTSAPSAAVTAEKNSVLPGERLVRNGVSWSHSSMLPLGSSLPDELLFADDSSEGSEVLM

[9] = test system: HUVEC cells; test: Cellular proliferation, BrdU incorporation ELISA; format: cell-based; conditions: Homo sapiens, 48 h, read-out: Proliferation IC50
How it was run: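 HUVEC seeded at 1,500 cells/well in triplicate in VEGF-containing endothelial growth medium, overnight at 37°C, 5% CO2. Serial dilutions added for 48 h. BrdU labelling 2 h at 37°C, FixDenat 30 min at RT, anti-BrdU-POD 90 min at RT, washes, then chemiluminescent substrate read.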

VEGFR2, sequence (P35968 20-1356): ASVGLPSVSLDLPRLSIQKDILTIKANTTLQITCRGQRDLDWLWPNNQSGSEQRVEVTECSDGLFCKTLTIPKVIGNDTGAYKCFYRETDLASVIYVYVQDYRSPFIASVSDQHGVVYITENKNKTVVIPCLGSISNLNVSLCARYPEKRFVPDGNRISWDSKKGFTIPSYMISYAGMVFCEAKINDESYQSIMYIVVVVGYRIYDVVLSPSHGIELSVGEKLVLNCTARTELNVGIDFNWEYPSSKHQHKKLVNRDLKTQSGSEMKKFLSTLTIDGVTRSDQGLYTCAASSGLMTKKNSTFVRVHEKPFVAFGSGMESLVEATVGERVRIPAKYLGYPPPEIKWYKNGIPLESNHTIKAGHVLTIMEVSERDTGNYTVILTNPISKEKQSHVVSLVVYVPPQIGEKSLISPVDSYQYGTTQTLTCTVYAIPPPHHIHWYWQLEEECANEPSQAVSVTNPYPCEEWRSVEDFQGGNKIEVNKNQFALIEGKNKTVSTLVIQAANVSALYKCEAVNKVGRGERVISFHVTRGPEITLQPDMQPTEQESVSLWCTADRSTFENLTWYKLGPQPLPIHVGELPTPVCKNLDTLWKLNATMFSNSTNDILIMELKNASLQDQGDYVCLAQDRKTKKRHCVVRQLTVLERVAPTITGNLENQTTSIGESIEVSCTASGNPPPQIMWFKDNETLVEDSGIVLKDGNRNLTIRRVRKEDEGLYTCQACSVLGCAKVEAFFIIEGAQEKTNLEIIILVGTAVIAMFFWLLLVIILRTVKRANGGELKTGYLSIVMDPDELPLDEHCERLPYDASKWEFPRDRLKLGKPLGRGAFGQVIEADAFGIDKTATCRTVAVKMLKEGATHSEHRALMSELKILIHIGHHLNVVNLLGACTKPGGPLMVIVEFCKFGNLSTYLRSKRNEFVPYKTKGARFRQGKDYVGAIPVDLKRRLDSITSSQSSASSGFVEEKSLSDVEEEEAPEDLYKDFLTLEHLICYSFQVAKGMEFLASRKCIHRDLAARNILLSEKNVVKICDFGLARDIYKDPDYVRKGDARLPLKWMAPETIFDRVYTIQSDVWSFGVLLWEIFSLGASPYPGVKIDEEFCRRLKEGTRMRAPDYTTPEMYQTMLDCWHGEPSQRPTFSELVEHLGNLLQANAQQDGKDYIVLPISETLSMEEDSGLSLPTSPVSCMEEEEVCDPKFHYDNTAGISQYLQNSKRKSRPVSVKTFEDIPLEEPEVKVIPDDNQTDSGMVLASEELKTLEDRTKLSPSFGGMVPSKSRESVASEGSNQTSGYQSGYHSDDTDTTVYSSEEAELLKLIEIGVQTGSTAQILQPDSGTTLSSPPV

Question: With `CNC(=O)c1cc2c(Oc3ccc(NC(=O)C4(C(=O)Nc5ccc(F)cc5)CC4)cc3)ccnc2cc1OC` [XL092] as the compound, how does the IC50 [1] read?
Answer: 25.4 ± 1.32 nM

Question: And the “TGI compared with vehicle” value [2]?
Answer: significant TGI

Question: What about the IC50 [3] of the same compound?
Answer: 98.9 nM

Question: And the IC50 [4]?
Answer: 1.57 ± 1.52 nM

Question: What about the “duration of inhibition of MET phosphorylation” value [5] of the same compound?
Answer: approximately 24 hours

Question: And the “duration of inhibition of AXL phosphorylation” value ([6]; Hs 746T model, single dose of 100 mg/kg)?
Answer: approximately 24 hours

Question: What about the “tumor AXL phosphorylation relative to vehicle” value ([6]; Hs 746T xenograft, single oral doses 30 or 100 mg/kg, P < 0.01) of the same compound?
Answer: significant decrease

Question: What about the IC50 [7] of the same compound?
Answer: 11.9 ± 1.55 nM

Question: What about the IC50 [8] of the same compound?
Answer: 6.01 ± 1.56 nM

Question: And the IC50 [9]?
Answer: 10.4 nM
